JMJD2C inh = human JMJD2C demethylase inhibition; Q9H3R0; GST-JMJD2C(1-420) H3K9me3 demethylation, DELFIA europium; inhibition, % at 2.35 µM; 330,000 compounds, 0.069% hits; AID 2099;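 active = more than half of a compound's replicate wells show inhibition beyond 50%, single wells judged on their own value; inconclusive = some, but no more than half, of replicates pass 50% inhibition; inactive = no replicate passes 50% inhibition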;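 note: signal counts dimethyl H3K9 product captured on neutravidin plate; 0% = median of DMSO wells and 100% = 0.3 times that DMSO median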
SIAE primary = human SIAE inhibition, primary screen. 370,000 compounds, 0.69% hits. SIAE FP-Rh probe binding, fluorescence polarization. inhibition, % at 9.66 µM. AID 1053197. Q9HAT2;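 active = inhibition above a cutoff: mean of compounds within the control limits plus 3 SD of those, cut at about 17% in these data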;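 note: 0% = plate median of compound wells and 100% = probe without SIAE protein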
PRMT1 FP inh = inhibitors of human PRMT1 | 370,000 compounds, 1.3% hits | Q99873 | inhibition, % at 2.79 µM | recombinant PRMT1, activity-based probe fluorescence polarization | AID 652257;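 active = inhibition above about 21% made by adding two undisclosed values, limit read from the data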
Target sequence (Q99873 whole entry, looked up): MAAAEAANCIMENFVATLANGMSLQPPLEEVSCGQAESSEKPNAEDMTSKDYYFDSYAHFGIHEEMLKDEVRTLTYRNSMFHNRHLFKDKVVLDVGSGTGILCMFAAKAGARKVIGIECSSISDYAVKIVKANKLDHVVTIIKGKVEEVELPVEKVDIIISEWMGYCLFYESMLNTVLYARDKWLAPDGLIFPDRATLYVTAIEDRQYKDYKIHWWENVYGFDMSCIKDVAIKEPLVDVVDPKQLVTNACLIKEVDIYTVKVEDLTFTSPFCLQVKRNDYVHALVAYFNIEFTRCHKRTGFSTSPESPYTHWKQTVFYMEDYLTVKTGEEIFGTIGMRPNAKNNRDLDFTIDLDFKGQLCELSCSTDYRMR
HTRA1 inhibitor = inhibitors of human serine peptidase HTRA1. inhibition, % at 5.96 µM. AID 504803. Q92743. 340,000 compounds, 0.5% hits. recombinant HTRA1, FP-rhodamine activity-based probe, fluorescence polarization; in the data active = inhibition above about 36%;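 note: 0% = enzyme with DMSO and 100% = wells lacking enzyme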
mABHD4 FP = inhibits mouse alpha/beta hydrolase domain 4 | Q8VD66 | purified mABHD4, FP-Rh probe fluorescence polarization | inhibition, % at 8.92 µM | 370,000 compounds, 0.54% hits;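 active = inhibition exceeding the mean over every tested compound plus 3 SD, cut at about 30% in these data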;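 note: 0% = plate median of compound wells and 100% = S159A mutant with DMSO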
Target sequence (Q8VD66 whole entry, looked up, the tested form may be a part): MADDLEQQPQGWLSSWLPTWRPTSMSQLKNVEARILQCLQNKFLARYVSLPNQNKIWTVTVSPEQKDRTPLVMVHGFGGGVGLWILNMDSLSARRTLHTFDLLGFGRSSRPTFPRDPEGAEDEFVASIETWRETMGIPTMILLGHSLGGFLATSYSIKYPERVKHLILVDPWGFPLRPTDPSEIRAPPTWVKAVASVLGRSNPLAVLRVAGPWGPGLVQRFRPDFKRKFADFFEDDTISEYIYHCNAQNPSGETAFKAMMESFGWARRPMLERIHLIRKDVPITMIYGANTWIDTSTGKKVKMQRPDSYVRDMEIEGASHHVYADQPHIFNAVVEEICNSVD
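Material: mouse ABHD4 enzyme, wild type; Benchmarks: S159A mutant high control, sample median low control; Buffer or medium: HEPES pH 7.0, NaCl, Pluronic buffer; Signal: fluorescence polarization; Read-out: percent inhibition of probe binding, normalized to plate controls; Timing: pre-incubation 45 min, probe exposure 60 min, at 25 °C; Dosing: 8.92 µM, single dose.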
PRMT1 inh conf = PRMT1 (human) inhibition, FP confirmation. recombinant His-PRMT1, activity-based probe fluorescence polarization. AID 687036. inhibition, % at 2.79 µM. shares compounds with PRMT1 FP inh. 3,300 compounds, 42% hits;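 active = mean inhibition across replicates above the hit cutoff derived for the earlier primary screen, cut at about 22% in these data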
mABHD4 conf = confirmation of mouse ABHD4 inhibitors | purified mABHD4, FP-Rh probe fluorescence polarization | AID 720658 | 1,800 compounds, 55% hits | inhibition, % at 8.92 µM | shares compounds with mABHD4 FP;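 active = mean inhibition across replicates above the hit cutoff set in the primary screen, cut at about 30% in these data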;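 note: 0% = wild-type ABHD4 with DMSO and 100% = catalytically dead S159A mutant with DMSO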
* hit, by the source's call. A selection: hits, their analogues and other compounds. The true share with any hit is near 2.4%.

What do the screens show for `Cc1cccc(C)c1NC(=O)CSCC(=O)c1ccc(O)c(O)c1`?
JMJD2C inh: 18.7; SIAE primary: -0.4; PRMT1 FP inh: 39.4*; HTRA1 inhibitor: 30.0; mABHD4 FP: 31.7*; PRMT1 inh conf: 62.1*; mABHD4 conf: 27.4

What do the screens show for `COc1ccc(C#CCN(C)/C(N)=N/C(=O)OCc2ccccc2)cc1`?
SIAE primary: 2.8; PRMT1 FP inh: -1.6; mABHD4 FP: -7.4

Results for Cc1cc(C)cc(C(=O)OCCN2CCN(C3CN(Cc4cn(Cc5ccccc5F)nn4)S(=O)(=O)C3)CC2)c1 (stereo unspecified) ?
SIAE primary: -0.6; PRMT1 FP inh: -1.0; mABHD4 FP: -2.7

What do the screens show for `O=c1cc(Br)c(O)c(Br)cc1Br`?
SIAE primary: 2.7; PRMT1 FP inh: 34.9*; HTRA1 inhibitor: 14.0; mABHD4 FP: 31.2*; PRMT1 inh conf: 39.4*; mABHD4 conf: 18.5

How did CC(=O)Nc1ccc2nc(-c3ccccn3)[nH]c2c1 do in these assays?
JMJD2C inh: -1.3; SIAE primary: -4.0; PRMT1 FP inh: 0.1; HTRA1 inhibitor: 1.3; mABHD4 FP: 4.2

What do the screens show for `CN(C)c1ccc2cc(S(=O)(=O)O)cc(O)c2c1`?
SIAE primary: 1.6; PRMT1 FP inh: 102.3*; HTRA1 inhibitor: 35.9; mABHD4 FP: 77.5*; PRMT1 inh conf: 32.6*; mABHD4 conf: 54.3*

Results for Cc1cccc(NC(=O)CSc2nnc(-c3ccco3)c(-c3ccco3)n2)c1 ?
SIAE primary: 15.6; PRMT1 FP inh: 42.4*; HTRA1 inhibitor: 25.7; mABHD4 FP: 43.8*; PRMT1 inh conf: 52.1*; mABHD4 conf: 44.1*

Results for O=C(O)c1ccccc1C1=Nc2ccc(O)cc2Oc2cc(O)ccc21 ?
JMJD2C inh: 44.5; SIAE primary: 13.5; PRMT1 FP inh: 47.5*; HTRA1 inhibitor: 17.0; mABHD4 FP: 30.2*; PRMT1 inh conf: 65.4*; mABHD4 conf: 61.2*

Results for COC(=O)c1ccc(NCc2c(O)ccc(O)c2Br)cc1Cl ?
SIAE primary: 11.9; PRMT1 FP inh: 82.5*; HTRA1 inhibitor: -14.4; mABHD4 FP: 30.6*; PRMT1 inh conf: 15.1; mABHD4 conf: 37.3*

Results for COC(=O)C1=C(C)N(Cc2ccc(C)cc2)C(=O)/C1=C\c1ccc(O)c(OC)c1 ?
JMJD2C inh: -1.2; SIAE primary: 5.0; PRMT1 FP inh: 27.3*; HTRA1 inhibitor: 1.1; mABHD4 FP: 33.4*; PRMT1 inh conf: 5.4; mABHD4 conf: 46.6*

How did COc1ccc2c(c1)CCCN2C(=O)C1CCCN(S(=O)(=O)c2cccc3cccnc23)C1 (stereo unspecified) do in these assays?
SIAE primary: 2.0; PRMT1 FP inh: 3.5; mABHD4 FP: 4.0

Results for COC(=O)[C@]12C[C@H](CC(=O)N3CCN(C(=O)c4ccco4)CC3)C(=O)N(CCc3ccc(OC)c(OC)c3)C1=C[C@H](C(C)C)O[C@@H]2C1CC1 ?
SIAE primary: -5.2; PRMT1 FP inh: -2.8; mABHD4 FP: 3.1

What do the screens show for `COc1ccc(N2CCN(CCNS(=O)(=O)c3cccs3)CC2)cc1`?
SIAE primary: 2.8; PRMT1 FP inh: 5.8; mABHD4 FP: 6.8

What do the screens show for `O=C1CCCC2=C1Sc1ccc(Cl)cc1N2`?
JMJD2C inh: -5.9; SIAE primary: 6.7; PRMT1 FP inh: 9.0; HTRA1 inhibitor: 13.4; mABHD4 FP: 4.5

Results for Cc1[nH]c2ccccc2c1C1=CC(=O)C=CC1=O ?
SIAE primary: 13.1; PRMT1 FP inh: 95.9*; HTRA1 inhibitor: 31.8; mABHD4 FP: 77.8*; PRMT1 inh conf: 93.2*; mABHD4 conf: 80.7*

Results for O=C(O)CSc1cc(NS(=O)(=O)c2cccc([N+](=O)[O-])c2)c2ccccc2c1O ?
JMJD2C inh: -9.1; SIAE primary: 11.1; PRMT1 FP inh: 62.5*; HTRA1 inhibitor: 21.6; mABHD4 FP: 40.7*; PRMT1 inh conf: 94.7*; mABHD4 conf: 34.5*

What do the screens show for `O[C@H](COc1cccc(C(F)(F)F)c1)CN1CCC(C(O)(c2ccccc2)c2ccccc2)CC1`?
SIAE primary: -8.1; PRMT1 FP inh: -0.6; mABHD4 FP: 8.4

What do the screens show for `CCOc1ccc(S(=O)(=O)Nc2cc(SCC(=O)O)c(O)c3ccccc23)cc1`?
JMJD2C inh: inconclusive; SIAE primary: 6.0; PRMT1 FP inh: 65.3*; HTRA1 inhibitor: 31.6; mABHD4 FP: 42.6*; PRMT1 inh conf: 92.8*; mABHD4 conf: 45.2*

How did O=C(O)Cn1cnc2c(oc3ccccc32)c1=O do in these assays?
JMJD2C inh: 10.0; SIAE primary: -7.8; PRMT1 FP inh: -3.4; HTRA1 inhibitor: 7.7; mABHD4 FP: -8.1

What do the screens show for `Cc1ccc(S(=O)(=O)/N=C2/NC(=O)/C(=C\c3ccccc3)S2)cc1`?
JMJD2C inh: 15.9; SIAE primary: -19.6; PRMT1 FP inh: 0.4; HTRA1 inhibitor: -47.2; mABHD4 FP: -46.8

Results for Cc1ccc(S(=O)(=O)/N=C2/NC(=O)/C(=C\c3ccco3)S2)cc1 ?
JMJD2C inh: -3.2; SIAE primary: -13.0; PRMT1 FP inh: 28.1*; HTRA1 inhibitor: -10.7; mABHD4 FP: 31.8*; PRMT1 inh conf: 5.8; mABHD4 conf: -19.7

What do the screens show for `Cc1ccc(C2C3=C(CC(C)(C)CC3=O)OC3=C2C(=O)CC(C)(C)C3)cc1`?
JMJD2C inh: 6.9; SIAE primary: 3.7; PRMT1 FP inh: 2.5; HTRA1 inhibitor: 0.6; mABHD4 FP: 9.6

How did Cc1ccc(-n2c(SCC(=O)N/N=C/C=C\c3ccco3)nnc2-c2ccccc2)cc1 do in these assays?
SIAE primary: 2.4; PRMT1 FP inh: 11.6; mABHD4 FP: -3.0

How did CCOC(=O)[C@]12CCCC=C1N(CCCOC)C(=O)[C@@H]2CC(=O)N1CCCC1 do in these assays?
SIAE primary: -3.1; PRMT1 FP inh: -2.1; mABHD4 FP: -2.8

Results for CCCCCC(=O)Nc1cc(S(=O)(=O)O)cc2cc(S(=O)(=O)O)cc(O)c12 ?
SIAE primary: 10.8; PRMT1 FP inh: 44.6*; HTRA1 inhibitor: 23.3; mABHD4 FP: 48.9*; PRMT1 inh conf: 56.7*; mABHD4 conf: 64.5*

Results for Oc1cccc(CN2CCOCC2)c1O ?
SIAE primary: 3.5; PRMT1 FP inh: 32.6*; HTRA1 inhibitor: 27.2; mABHD4 FP: 41.9*; PRMT1 inh conf: 9.5; mABHD4 conf: 6.2

How did Nc1nc(SCc2ccc(Cl)cc2)ns1 do in these assays?
JMJD2C inh: 4.4; SIAE primary: -2.2; PRMT1 FP inh: -1.9; HTRA1 inhibitor: -4.3; mABHD4 FP: -14.8

Results for NC(=O)c1sc2nc3c(c(-c4ccco4)c2c1N)CCC3 ?
JMJD2C inh: -37.8; SIAE primary: 2.9; PRMT1 FP inh: 46.9*; HTRA1 inhibitor: 26.1; mABHD4 FP: 30.1*; PRMT1 inh conf: 3.5; mABHD4 conf: 8.2

Screens deposited in PubChem BioAssay by several laboratories.
